# HCT116 PTEN-null – PTEN-deleted cell growth suppression; HCT116 PTEN-null viability, CellTiter-Glo, 60 h; stronger effect = lower value; viability, % at 10 µM; 140,000 compounds, 1.2% hits;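 active = viability at or below a set limit, 4 SD under the median of all tested compounds, cut at about 3.7% in these data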;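 also: PTEN knockout HCT116 line with beta catenin targeted HCT116 as companion control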
# HCT116 bCat-KO – beta-catenin-lacking colon tumor cell growth suppression; HCT116 beta-catenin knockout viability, CellTiter-Glo, 60 h; stronger effect = lower value; viability, % at 10 µM; 140,000 compounds, 1.5% hits; AID 818;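 active = viability at or under a set limit, the compound median less 4 SD, cut at about 6% in these data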;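 also: 0% = Hyamine 1622 control at 20 µM and 100% = untreated cell control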
# PMI activator – activators of human phosphomannose isomerase; purified human PMI, coupled resazurin fluorescence, 20 min; stronger effect = higher value; 1 = vehicle control, 0 substrate-free wells; activation factor at 20 µM; 190,000 compounds, 0.005% hits; AID 1214;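 active = activation factor of 2 or more at 20 µM, relative to plate controls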
# Target sequence (P34949 whole entry, looked up): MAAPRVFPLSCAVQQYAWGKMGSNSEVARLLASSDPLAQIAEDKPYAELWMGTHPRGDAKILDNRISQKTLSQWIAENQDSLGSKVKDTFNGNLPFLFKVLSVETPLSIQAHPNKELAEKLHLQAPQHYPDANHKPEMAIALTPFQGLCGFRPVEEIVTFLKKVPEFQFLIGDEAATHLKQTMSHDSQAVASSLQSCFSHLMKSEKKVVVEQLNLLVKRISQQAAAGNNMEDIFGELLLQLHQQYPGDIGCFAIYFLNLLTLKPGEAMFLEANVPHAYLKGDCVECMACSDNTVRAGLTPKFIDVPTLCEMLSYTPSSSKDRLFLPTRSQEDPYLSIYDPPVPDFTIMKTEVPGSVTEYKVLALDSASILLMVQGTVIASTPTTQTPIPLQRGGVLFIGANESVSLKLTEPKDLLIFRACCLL
# PMI act hi M6P – activators of human phosphomannose isomerase at near-saturating mannose 6-phosphate; P34949; AID 1216; 190,000 compounds, 0.34% hits; activation factor at 20 µM; coupled PMI enzyme assay, resazurin fluorescence, 20 min; stronger effect = higher value; 1 = untreated enzyme, 0 = substrate-free blank;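 active = activation factor of 2 or more at 20 µM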
#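 assay system = human phosphomannose isomerase with PGI, G6PDH, diaphorase coupling enzymes | quantity = 15 ng/mL PMI | incubation = enzyme reaction with compound 20 min at room temperature | medium = HEPES pH 7.4 buffer with MgCl2 and Tween-20 | compound dosing = one concentration, 20 µM, in 1% DMSO | measured by = Diaphorase-driven resazurin-to-resorufin fluorescence, excitation 544, emission 590 nm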
# Lmaj promast – Leishmania major promastigote growth inhibition; 200,000 compounds, 9% hits; inhibition, % at 10 µM; AID 1063; Leishmania major promastigotes, resazurin fluorescence viability; in the data active = inhibition above about 50%;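 also: promastigotes grown with compound for 44 hours at 28 °C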
# * marks the source's active call; other numbers are inactive results; / = not tested or not shown. Compounds with a hit are over-represented: about 9.6% of the library has one in this group of screens.
SMILES,HCT116 PTEN-null,HCT116 bCat-KO,PMI activator,PMI act hi M6P,Lmaj promast
CCCN1CCC(N2CCN(c3cccc(C(F)(F)F)c3)CC2)CC1,86.1,72.0,1,1.1,100.2*
Cc1ccccc1CC1(CO)CCCN(C(=O)CCCN2CCCCC2=O)C1 (stereo not given),/,/,1,1,-4.6
COc1ccc(-n2c(Cn3c(=O)sc4ccccc43)nnc2SCC(=O)N2CCCC2)cc1,84.9,80.1,1,1,-4.9
CCCOc1nc2c(c(=O)n(C)c(=O)n2C)n1Cc1cccc2ccccc12,58.2,64.5,0.9,0.9,65.0*
CN(C)/C=C(/C(=O)c1ccccc1)n1cncn1,/,/,1.1,1.1,-2.8
CCOc1cc(CNCc2ccncc2)cc(Br)c1OCc1ccccc1F,37.1,16.5,0.9,1.1,91.6*
O=C(O)CN=C(NS(=O)(=O)c1ccccc1)c1ccccc1,99.3,94.0,0.9,0.9,1.5
Cc1ccc(CNC(=O)c2csc3c2CCCCC3)cc1,90.0,88.0,1,1.1,-1.3
COc1ccc(-c2cc(C(F)(F)F)n3nc(C(=O)NCCCn4ccnc4)cc3n2)cc1,88.2,89.1,0.9,0.9,90.4*
Cc1ccc(C2(CCNCc3ccc(N(C)C)cc3)CCOC(C(C)C)C2)cc1 (stereo not given),/,/,1,1,100.0*
CC1CCN(CCCOc2ccc(Cl)cc2Br)CC1,/,/,1,0.9,86.5*
Cn1c(=O)c2c(nc(N/N=C/c3ccc(OC(=O)c4ccco4)cc3)n2Cc2ccccc2Cl)n(C)c1=O,25.0,38.8,0.9,0.9,55.1*
Cc1ccc2c(C)c(C(=O)N(Cc3cccs3)C3CCS(=O)(=O)C3)oc2c1 (stereo not given),78.1,82.0,1,1,87.9*
Cc1cc(C(=O)CCl)c(C)n1CCc1ccccc1,/,/,1.4,1.2,100.3*
Cc1ccc(C)c(Cn2c(O)c(N=NC(=S)Nc3ccccc3F)c3ccccc32)c1,/,/,1,1,95.8*
O=C(CN1CCCCCC1)N/N=C/c1cccs1,93.9,96.3,1.1,1.1,-5.2
Cc1c(C(=O)Nc2ccc(Cc3ccncc3)cc2)cccc1[N+](=O)[O-],51.6,40.2,1,1.1,96.0*
CCOc1ccc(CNC(=O)c2ccc(Sc3ccc(Cl)cc3)c(NC(C)=O)c2)cc1,88.0,76.1,1,1,95.2*
O=C(Nc1ccccc1Cl)c1ccccc1Oc1ccc(C(F)(F)F)cc1[N+](=O)[O-],69.2,76.2,0.8,0.8,79.4*
N#C/C(=C\c1c(N2CCCCC2)nc2ccccn2c1=O)C(=O)NC1CCS(=O)(=O)C1 (stereo not given),93.3,90.4,0.9,0.8,55.5*
CN(c1cccc(NC(=O)c2cccc([N+](=O)[O-])c2)c1)S(C)(=O)=O,/,/,0.9,1,8.2
COc1cc2nc3c4ccccc4n(CC#N)c3nc2cc1OC,89.0,89.7,1,1,-2.0
COc1ccc(/C=C(/NC(=O)c2ccccc2Cl)C(=O)NCCCC(=O)O)cc1,/,/,1,1,-5.6
OCC1(Cc2ccc(Cl)cc2)CCN(Cc2ccc(Oc3ncccn3)cc2)CC1,/,/,0.9,1,41.8
Cc1cnc([N+](=O)[O-])n1CCOC(=O)NC(=O)c1ccc(F)cc1,/,/,1.1,1.1,6.0
SMILES,HCT116 PTEN-null,HCT116 bCat-KO,PMI activator,PMI act hi M6P,Lmaj promast
O=C(NCCc1c[nH]c2ccccc12)C(=O)NCC1OCCN1S(=O)(=O)c1ccc(F)cc1 (stereo not given),81.2,85.6,0.9,0.8,10.9
COc1ccc(CCn2c(-c3cc([N+](=O)[O-])cc([N+](=O)[O-])c3)nc3nc4ccccc4nc32)cc1,83.4,85.2,0.9,0.9,88.9*
Cc1ccc(S(=O)(=O)N(C)c2ccc(OCC(=O)Nc3nc(-c4ccccc4)cs3)cc2)cc1,71.3,67.2,0.9,1,89.3*
O=C(CCN1C(=O)C2C3C=CC(C4CC34)C2C1=O)Oc1cccc2cccnc12 (stereo not given),8.4,20.9,0.8,0.7,-3.8
Cc1ccc(S(=O)(=O)Nc2ccc(-c3csc(-c4ccccc4)n3)cc2)cc1,2.4*,2.7*,0.8,0.9,4.1
COc1cccc(C(=O)NCC(=O)OCc2ccc(F)cc2Cl)c1,91.5,101.2,0.8,0.9,-8.1
CCn1c(SCC(=O)Nc2cc3oc4ccccc4c3cc2OC)nnc1-c1cccs1,67.7,61.8,0.9,0.9,65.9*
CCN(Cc1ccccc1)S(=O)(=O)c1ccc(C(=O)Nc2nnc(-c3ccccc3OC)o2)cc1,17.8,23.5,1.1,1.2,98.5*
Cc1cc(C)c2ccc(NN)nc2c1O,18.1,8.4,1.2,1.4,99.5*
Cc1[nH]c2ccccc2c1NC(=O)CN1CCN(c2cccc(C(F)(F)F)c2)CC1,66.1,81.1,0.8,1,7.9
Cc1cc(N2CCN(c3ccccc3)CC2)nc(-n2nc(C)cc2C)n1,32.5,50.1,1,0.9,72.2*

# Screens: PubChem, several laboratories
